# Measurements from ChEMBL document CHEMBL1128436, “Synthesis and biological evaluation of a new series of sterols as potential hypocholesterolemic agents” (1995).
# Active and inactive are the calls of the source. The rule behind the calls is not given here.
# How the values were obtained:
# [1] = test system: Cricetinae gen. sp.; assay: Total serum cholesterol level with relative to the control value (313(24)) in hamsters at a dose of 0.2% of diet for 1 week; format: functional, Cricetulus griseus
# [2] = molecular target: Low-density lipoprotein receptor (Homo sapiens) (UniProt P01130); assay: Luciferase activity (LDLR/Luc) expressed as light units/microg assayed in LMB the percentage specific light induction of agent over the control at concentration of 20 ug/mL was determined in vitro.
# Summary of the method: (§1)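 Stably transfected CHO clone S27/B30 (LDL receptor promoter fused to firefly luciferase), grown to confluence (2-3 days, 37 °C, 5% CO2). Then 24 h in serum-free assay medium (DMEM/Ham's F-12 3:1, 0.5% bovine albumin) with 25-hydroxycholesterol 0.5 μg/mL plus compound at 0.30-20 μg/mL from ethanol stock, triplicate wells. Lysate luciferase peak light per μg protein (Coomassie). EC30 = concentration giving 30% rise over control. MA = % specific induction at 20 μg/mL.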
# [3] = test system: CHO; assay: Capability of derepressing the transcription of SV40 promoter in CHO cells by luciferase assay; NA= Not active within the test range 0-20 ug/mL; format: functional, cell-based; settings: Cricetulus griseus
# Summary of the method: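 Counter-screen in CHO clone SV40/LN9, with luciferase driven by the SV40 promoter. Confluent monolayers were given compound at 0.30-20 μg/mL for 24 h in serum-free albumin assay medium, triplicate wells. Lysates were read for luciferase peak luminescence, normalized to lysate protein.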
# [4] = organism: Mesocricetus auratus; assay: Serum cholesterol level changes with relative to the control value (313(24)) in hamsters at a dose of 0.2% of diet for 1 week
# [5] = molecular target: Low-density lipoprotein receptor (Homo sapiens) (UniProt P01130); assay: Capability of derepressing the transcription of human Low density lipoprotein receptor promoter in the presence of 25-hydroxycholesterol in CHO cells by luciferase assay; format: cell-based; summary of the method: as §1
# [6] = test system: CHO; assay: In vitro [1-14C]-acetate]-cholesterol biosynthesis inhibition assay (14CACBI) in CHO cells; neg = Negative :no effect on biosynthesis of cholesterol; format: functional, cell-based; settings: Cricetulus griseus
# Summary of the method: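 Confluent CHO cells in replicate 100 mm dishes were held 20 h in assay medium without 25-hydroxycholesterol, with ethanol vehicle (0.5% v/v) or compound at 20 μg/mL. [1-14C]acetate was then added (final 1 μCi/mL) for 4 h more. Cells were scraped and sonicated, lipids separated, and the cholesterol band scraped and counted by scintillation.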
# [7] = test system: Cricetinae gen. sp.; assay: Total serum cholesterol level with relative to the control value (320(14)) in hamsters at a dose of 0.2% of diet for 1 week; format: functional, Cricetulus griseus
# [8] = test system: Cricetinae gen. sp.; assay: Total serum cholesterol level with relative to the control value (425(58)) in hamsters at a dose of 0.2% of diet for 1 week; format: functional, Cricetulus griseus
# [9] = test system: Cricetinae gen. sp.; assay: Total serum cholesterol level with relative to the control value (306(27) in hamsters at a dose of 0.2% of diet for 1 week; format: functional, Cricetulus griseus
# [10] = organism: Mesocricetus auratus; assay: Serum cholesterol level change relative to the control value (306(27)) was calculated.i n hamsters at a dose of 0.2% of diet for 1 week
# [11] = organism: Mesocricetus auratus; assay: Serum cholesterol level change relative to the control value (383(13)) in hamsters at a dose of 0.2% of diet for 1 week
# [12] = organism: Mesocricetus auratus; assay: Serum cholesterol level change relative to the control value (366(24)) in hamsters at a dose of 0.2% of diet for 1 week
# [13] = organism: Mesocricetus auratus; assay: Serum cholesterol level change relative to the control value (333(23)) in hamsters at a dose of 0.2% of diet for 1 week
# [14] = organism: Mesocricetus auratus; assay: Serum cholesterol level change relative to the control value (320(14)) in hamsters at a dose of 0.2% of diet for 1 week
# [15] = molecular target: Low-density lipoprotein receptor (Homo sapiens) (UniProt P01130); assay: (§2) Capability of derepressing the transcription of Low density lipoprotein receptor promoter in the presence of 25-hydroxycholesterol in CHO cells measured as maximum activity at 20 ug/mL; format: cell-based; summary of the method: as §1
# [16] = test system: Cricetinae gen. sp.; assay: Total serum cholesterol level with relative to the control value (274(23)) in hamsters at a dose of 0.2% of diet for 1 week; format: functional, Cricetulus griseus
# [17] = test system: Cricetinae gen. sp.; assay: Total serum cholesterol level with relative to the control value (383(13)) in hamsters at a dose of 0.2% of diet for 1 week; format: functional, Cricetulus griseus
# [18] = test system: Cricetinae gen. sp.; assay: Serum cholesterol level change relative to the control value (274(23)) in hamsters at a dose of 0.2% of diet for 1 week; format: functional, Cricetulus griseus
# [19] = test system: Cricetinae gen. sp.; assay: Serum cholesterol level changes with relative to the control value (425(58)) in hamsters at a dose of 0.2% of diet for 1 week; format: functional, Cricetulus griseus
# [20] = test system: Cricetinae gen. sp.; assay: Total serum cholesterol level with relative to the control value (366(24)) in hamsters at a dose of 0.2% of diet for 1 week; format: functional, Cricetulus griseus
# [21] = organism: Mesocricetus auratus; assay: Serum cholesterol level change relative to the control value (313(24)) in hamsters at a dose of 0.2% of diet for 1 week
# [22] = test system: Cricetinae gen. sp.; assay: Total serum cholesterol level with relative to the control value (333(23)) in hamsters at a dose of 0.2% of diet for 1 week; format: functional, Cricetulus griseus
# [23] = test system: Cricetinae gen. sp.; assay: Total serum cholesterol level relative to the control value (274(23)) in hamsters at a dose of 0.2% of diet for 1 week; format: functional, Cricetulus griseus
# [24] = test system: Cricetinae gen. sp.; assay: Serum cholesterol level change relative to the control value [320(14)] in hamsters at a dose of 0.2% of diet for 1 week; format: functional, Cricetulus griseus
# [25] = test system: Cricetinae gen. sp.; assay: Total serum cholesterol level with relative to the control value [320(14)] in hamsters at a dose of 0.2% of diet for 1 week; format: functional, Cricetulus griseus
# [26] = molecular target: Low-density lipoprotein receptor (Homo sapiens) (UniProt P01130); assay: as §2; format: functional, cell-based; summary of the method: as §1
# [27] = organism: Mesocricetus auratus; assay: Serum cholesterol level change relative to the control value (425(58)) in hamsters at a dose of 0.2% of diet for 1 week
# [28] = test system: Cricetinae gen. sp.; assay: Total serum cholesterol level with relative to the control value [306(27)] in hamsters at a dose of 0.2% of diet for 1 week; format: functional, Cricetulus griseus
# [29] = molecular target: Low-density lipoprotein receptor (Homo sapiens) (UniProt P01130); assay: Capability of derepressing the transcription of human Low density lipoprotein receptor promoter in the presence of 25-hydroxycholesterol in CHO cells by luciferase assay; NA= Not active within the test range 0-20 ug/mL; format: cell-based; summary of the method: as §1
# [30] = organism: Mesocricetus auratus; assay: Serum cholesterol level change relative to the control value [306(27)] in hamsters at a dose of 0.2% of diet for 1 week
# [31] = organism: Mesocricetus auratus; assay: Serum cholesterol level changes with relative to the control value (333(23)) in hamsters at a dose of 0.2% of diet for 1 week
# [32] = organism: Mesocricetus auratus; assay: Serum cholesterol level change relative to the control value (306(27)) in hamsters at a dose of 0.2% of diet for 1 week
# [33] = test system: Cricetinae gen. sp.; assay: Total serum cholesterol level with relative to the control value [383(13)] in hamsters at a dose of 0.2% of diet for 1 week; format: functional, Cricetulus griseus
# [34] = organism: Mesocricetus auratus; assay: Serum cholesterol level change relative to the control value [383(13)] in hamsters at a dose of 0.2% of diet for 1 week
# Low-density lipoprotein receptor (Homo sapiens), sequence (P01130 whole entry, the tested form may be a part): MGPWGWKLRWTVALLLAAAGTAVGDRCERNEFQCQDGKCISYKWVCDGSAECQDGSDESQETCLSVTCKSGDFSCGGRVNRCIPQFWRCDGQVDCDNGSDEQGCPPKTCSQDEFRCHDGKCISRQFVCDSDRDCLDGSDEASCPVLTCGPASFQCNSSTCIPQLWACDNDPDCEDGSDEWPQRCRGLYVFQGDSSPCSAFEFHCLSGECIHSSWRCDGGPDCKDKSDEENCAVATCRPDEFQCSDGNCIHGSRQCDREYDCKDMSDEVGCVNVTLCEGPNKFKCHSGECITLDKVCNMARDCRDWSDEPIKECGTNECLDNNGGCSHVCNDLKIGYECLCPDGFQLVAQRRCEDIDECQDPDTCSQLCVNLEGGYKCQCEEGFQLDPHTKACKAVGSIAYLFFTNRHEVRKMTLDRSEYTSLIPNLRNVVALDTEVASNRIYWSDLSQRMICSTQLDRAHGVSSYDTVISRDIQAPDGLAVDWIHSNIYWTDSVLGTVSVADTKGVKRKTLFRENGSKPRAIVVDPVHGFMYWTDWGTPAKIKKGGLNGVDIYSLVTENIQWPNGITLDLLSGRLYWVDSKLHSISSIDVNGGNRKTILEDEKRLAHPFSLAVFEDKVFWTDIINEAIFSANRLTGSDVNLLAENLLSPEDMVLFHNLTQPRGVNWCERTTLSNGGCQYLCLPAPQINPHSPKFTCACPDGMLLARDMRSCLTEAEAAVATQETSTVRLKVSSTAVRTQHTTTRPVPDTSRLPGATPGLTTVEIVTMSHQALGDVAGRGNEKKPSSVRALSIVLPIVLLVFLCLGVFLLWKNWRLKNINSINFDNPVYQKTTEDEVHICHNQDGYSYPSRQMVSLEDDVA
structure (smiles),measurement,setting,value
C/C=C/C[C@H]1C2CC[C@H]3[C@@H]4CC[C@H]([C@H](C)CCCC(C)C)[C@@]4(C)CC[C@@H]3[C@@]2(C)CC[C@H]1O (stereo partly drawn),Total cholesterol,[1],210 mg/dL
same,MA,[2],86%
same,Activity,[3],inactive
same,Relative change,[4],-33%
same,EC30,[5],11 µM
same,Activity,[6],Negative
C=CC[C@H]1C2CC[C@H]3[C@@H]4CC[C@H]([C@H](C)CCCC(C)C)[C@@]4(C)CC[C@@H]3[C@@]2(C)CC[C@H]1O (stereo partly drawn),Total cholesterol,[7],168 mg/dL
same,Total cholesterol,[8],213 mg/dL
same,Total cholesterol,[9],151 mg/dL
same,Total cholesterol,[1],167 mg/dL
same,Relative change,[10],-51%
same,Relative change,[11],-49%
same,Relative change,[12],-53%
same,Relative change,[13],-40%
same,Activity,[3],inactive
same,Relative change,[14],-47%
same,MA,[15],127%
same,Total cholesterol,[16],188 mg/dL
same,Total cholesterol,[17],197 mg/dL
same,Relative change,[18],-31%
same,EC30,[5],2.9 µM
same,Relative change,[19],-50%
same,Total cholesterol,[20],174 mg/dL
same,Activity,[6],Negative
same,Relative change,[21],-47%
same,Total cholesterol,[22],199 mg/dL
CC(C)CCC[C@@H](C)[C@H]1CC[C@H]2[C@@H]3CC[C@H]4[C@H](Cc5ccc(F)cc5)[C@@H](O)CC[C@]4(C)[C@H]3CC[C@]12C,Relative change,[18],5%
same,Total cholesterol,[23],287 mg/dL
CC(C)CCC[C@@H](C)[C@H]1CC[C@H]2[C@@H]3CCC4[C@H](Cc5ccc(OC(F)(F)F)cc5)[C@H](O)CC[C@]4(C)[C@H]3CC[C@]12C (stereo partly drawn),Activity,[3],inactive
same,Control,[24],-34%
same,MA,[15],71%
same,EC30,[5],15 µM
same,Total cholesterol,[25],209 mg/dL
Cc1ccc(C[C@H]2C3CC[C@H]4[C@@H]5CC[C@H]([C@H](C)CCCC(C)C)[C@@]5(C)CC[C@@H]4[C@@]3(C)CC[C@H]2O)cc1 (stereo partly drawn),Total cholesterol,[8],283 mg/dL
same,Activity,[3],inactive
same,MA,[26],45%
same,EC30,[5],35 µM
same,Relative change,[27],-33%
CC(C)CCC[C@@H](C)[C@H]1CC[C@H]2[C@@H]3CCC4[C@H](Cc5ccc(O)cc5)[C@H](O)CC[C@]4(C)[C@H]3CC[C@]12C (stereo partly drawn),Total cholesterol,[28],261 mg/dL
same,EC30,[29],inactive
same,Relative change,[30],-15%
C=C(Cl)C[C@H]1C2CC[C@H]3[C@@H]4CC[C@H]([C@H](C)CCCC(C)C)[C@@]4(C)CC[C@@H]3[C@@]2(C)CC[C@H]1O (stereo partly drawn),Relative change,[31],-40%
same,Activity,[3],inactive
same,MA,[15],141%
same,EC30,[5],1.8 µM
same,Total cholesterol,[22],200 mg/dL
CCC[C@H]1C2CC[C@H]3[C@@H]4CC[C@H]([C@H](C)CCCC(C)C)[C@@]4(C)CC[C@@H]3[C@@]2(C)CC[C@H]1O (stereo partly drawn),Total cholesterol,[9],222 mg/dL
same,Activity,[3],inactive
same,MA,[15],48%
same,Relative change,[32],-27%
same,EC30,[5],38 µM
same,Activity,[6],Negative
CC(C)CCC[C@@H](C)[C@H]1CC[C@H]2[C@@H]3CCC4[C@H](Cc5ccc(I)cc5)[C@H](O)CC[C@]4(C)[C@H]3CC[C@]12C (stereo partly drawn),Total cholesterol,[33],240 mg/dL
same,Activity,[3],inactive
same,Relative change,[34],-37%
same,MA,[15],80%
same,EC30,[5],2.8 µM
same,Activity,[6],Negative
